This sample holds only a part of the variants without activity.
B1: tRNA (parent)
chain: GUUCCGUUGGCGUAAUGGUAACGCGUCUCCCUCCUAAGGAGAAGACUGCGGGUUCGAGUCCCGUACGGAACG

Variants of: B1
Experiment: yeast fitness relative to wild type (ratio to wild type); higher = fitter; tRNA-Arg(CCU), competitive growth, 37 C, YPD
Summary of the method: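 Gene amplicons from the start population and from each of six end populations were read by 100-nucleotide paired-end sequencing. Those end populations came from pooled Saccharomyces cerevisiae strains carrying tRNA-Arg(CCU) gene variants at the native locus, competed in YPD at 37°C for 24 hours. Fitness relative to wild type was worked out from changes in genotype frequencies. Genotypes needed ≥ 100 starting reads, and estimates < 0.5 were set to 0.5.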
In the case of A21G C49G G56C, the yeast fitness is reported as no more than 0.5. With A21G C49U A65C the yeast fitness was 0.747. With A21G C49U G63A the yeast fitness was 0.804. With A21G C49U U53C C61G the yeast fitness was no more than 0.5. Work on A21G C55U yielded a yeast fitness of 0.704. In the case of A21G C60A, the yeast fitness is reported as 0.577. With A21G C60G A70C the yeast fitness was 0.579. A21G C60U showed a yeast fitness of 0.713. With A21G C61G C66G the yeast fitness was no more than 0.5. In the case of A21G C61G G67A, the yeast fitness is reported as no more than 0.5. With A21G C61U A70G the yeast fitness was 0.761. Variant A21G C61U A70U has a yeast fitness of 0.776. A21G C62G gave a yeast fitness of 1.02. Work on A21G G23A A57C A65C A70C yielded a yeast fitness of no more than 0.5. For A21G G23A C27G A37U G44A C49U G63C, the yeast fitness was no more than 0.5. Work on A21G G23A C27U yielded a yeast fitness of 0.75. With A21G G23A C31U G63C U64A C66G the yeast fitness was no more than 0.5. Work on A21G G23C C31U C34G A43G A45C A57U yielded a yeast fitness of 0.574. With A21G G23C C31U C34G A43G A45C G67C the yeast fitness was no more than 0.5. A21G G25A showed a yeast fitness of 1.12. Variant A21G G25A A42C has a yeast fitness of 0.707. Work on A21G G25A G39C C62U yielded a yeast fitness of no more than 0.5. In the case of A21G G25A G48C C62A, the yeast fitness is reported as no more than 0.5. In the case of A21G G25C C27G A42C G68C, the yeast fitness is reported as no more than 0.5. With A21G G25C C61G G68U the yeast fitness was no more than 0.5. In the case of A21G G38C, the yeast fitness is reported as 0.674. With A21G G39A the yeast fitness was 0.809. A21G G39A U54C A70C showed a yeast fitness of no more than 0.5. In the case of A21G G39C A69C, the yeast fitness is reported as 0.536. In the case of A21G G39C C46G, the yeast fitness is reported as 0.627. Work on A21G G41A yielded a yeast fitness of 0.995. A21G G41A C60U showed a yeast fitness of 0.574. Variant A21G G44A A69C has a yeast fitness of no more than 0.5. Variant A21G G44C has a yeast fitness of 0.963. Work on A21G G44C G63C yielded a yeast fitness of no more than 0.5. A21G G48A showed a yeast fitness of 0.92. Work on A21G G48C yielded a yeast fitness of 1.01. A21G G48C C66U G67C A70G gave a yeast fitness of no more than 0.5. Work on A21G G50A yielded a yeast fitness of 1.14. A21G G50C showed a yeast fitness of 0.76. A21G G50C G52C showed a yeast fitness of no more than 0.5. For A21G G56A G67A, the yeast fitness was 0.654. Work on A21G G56C A65G yielded a yeast fitness of 0.583. A21G G56C C62A gave a yeast fitness of no more than 0.5. A21G G58C gave a yeast fitness of 1.01. For A21G G58C U59C G63A, the yeast fitness was 0.701. A21G G63U showed a yeast fitness of 0.752. A21G G67A gave a yeast fitness of 0.956. For A21G G67C, the yeast fitness was 0.865. For A21G G67U A69C, the yeast fitness was 0.528. Work on A21G U26A C34U G50C C62U yielded a yeast fitness of no more than 0.5. For A21G U26C A40U C49U, the yeast fitness was no more than 0.5. Work on A21G U28A A42C A57G C66A yielded a yeast fitness of 0.6. In the case of A21G U32A, the yeast fitness is reported as 0.661. Work on A21G U32A U47A yielded a yeast fitness of 0.556. A21G U32C C34G gave a yeast fitness of no more than 0.5. Work on A21G U32C G51C C61A yielded a yeast fitness of 0.508. For A21G U32G, the yeast fitness was 0.576. With A21G U35C A36U A40U C55U A57C the yeast fitness was no more than 0.5. Work on A21G U35C A65U yielded a yeast fitness of no more than 0.5. Work on A21G U35G A37G A42G yielded a yeast fitness of no more than 0.5. A21G U47A G68A gave a yeast fitness of 0.685. Variant A21G U53A has a yeast fitness of 0.651. A21G U53A A57U A65U gave a yeast fitness of 0.52. For A21G U53A U54A, the yeast fitness was no more than 0.5. A21G U53A U54C C61G gave a yeast fitness of 0.718. A21G U59A A69G showed a yeast fitness of no more than 0.5. In the case of A21G U59A U64A, the yeast fitness is reported as no more than 0.5. For A21G U64A, the yeast fitness was 0.877. With A21U A36C the yeast fitness was no more than 0.5. Variant A21U A36C C49A C62U A65U has a yeast fitness of no more than 0.5. A21U A36C C60G A65C showed a yeast fitness of 0.575. A21U A36C G38C G58C A69C showed a yeast fitness of no more than 0.5. Variant A21U A36G has a yeast fitness of 0.804. Work on A21U A36G A43U yielded a yeast fitness of 0.729. A21U A36G C49A showed a yeast fitness of no more than 0.5. A21U A36G C49A G63A showed a yeast fitness of no more than 0.5. For A21U A36G C55A G67C, the yeast fitness was no more than 0.5. In the case of A21U A36U A65G, the yeast fitness is reported as 0.589. Variant A21U A36U G58A has a yeast fitness of no more than 0.5. Variant A21U A37G G50C G56C has a yeast fitness of no more than 0.5. A21U A40C A42U A43G C49U G50C C66U showed a yeast fitness of no more than 0.5. In the case of A21U A40C A42U C49U G50C C66U, the yeast fitness is reported as 0.578.
